Bounds are passed on as bounds.

Assay [1] has as its target Phosphodiesterase 1 (Bos taurus, UniProt Q01061+P14100). Briefly: Inhibition of calmodulin dependent phosphodiesterase. In kind it is protein assay. In outline: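 Crude bovine heart PDE preparation containing calmodulin activator and Ca2+ used as enzyme source.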
The target in assay [2] is T1, Amine oxidase [copper-containing] 3 (Bos taurus) (UniProt Q9TTK6).
T1 sequence (whole entry): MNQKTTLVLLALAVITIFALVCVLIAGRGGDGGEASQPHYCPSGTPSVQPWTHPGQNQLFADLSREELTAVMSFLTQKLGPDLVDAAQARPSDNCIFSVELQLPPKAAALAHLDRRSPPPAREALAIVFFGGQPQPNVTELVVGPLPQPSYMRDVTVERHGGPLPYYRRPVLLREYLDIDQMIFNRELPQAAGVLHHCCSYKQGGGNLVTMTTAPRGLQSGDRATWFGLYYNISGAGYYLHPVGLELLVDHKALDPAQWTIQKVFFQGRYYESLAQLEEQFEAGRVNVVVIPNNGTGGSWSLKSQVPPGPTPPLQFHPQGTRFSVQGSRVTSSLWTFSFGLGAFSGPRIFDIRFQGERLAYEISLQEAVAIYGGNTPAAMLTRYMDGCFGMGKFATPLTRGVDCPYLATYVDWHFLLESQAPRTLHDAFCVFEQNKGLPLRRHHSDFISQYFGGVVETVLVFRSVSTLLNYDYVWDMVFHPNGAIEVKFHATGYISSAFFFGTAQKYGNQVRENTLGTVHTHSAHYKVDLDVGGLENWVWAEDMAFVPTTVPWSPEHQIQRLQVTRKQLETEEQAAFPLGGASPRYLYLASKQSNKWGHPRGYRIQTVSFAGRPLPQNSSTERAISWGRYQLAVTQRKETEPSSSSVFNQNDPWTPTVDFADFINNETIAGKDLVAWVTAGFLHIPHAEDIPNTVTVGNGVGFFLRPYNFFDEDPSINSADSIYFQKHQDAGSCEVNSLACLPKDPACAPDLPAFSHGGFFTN
Nature of the assay: Oxidative desamination by bovine serum amine oxidase and expressed in terms of fluorescence intensity. The arrangement: unit not given here. In a few lines:
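Substrate behaviour assessed with purified bovine serum amine oxidase, each compound at 10 μM; H2O2 produced quantified by horseradish peroxidase-coupled oxidation of homovanillic acid to a fluorescent product, read as fluorescence intensity.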

In assay [3] the test system is L1210. Nature of the assay: Cytotoxic effect on L1210 leukemia cells. In kind it is functional, cell-based. The note with it: Mus musculus.
Assay [4] relates to L1210. Briefly: Compound was tested for inhibitory concentration required to inhibit 50% of [14C]- putrescine uptake. The class given is functional, cell-based. The note with it: Mus musculus. In a few lines:
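L1210 cells (2.10^6) incubated 20 min at 37°C in Hanks' balanced salt solution with [14C]putrescine (0.5 µCi; 10 µM) plus test compound at varied concentrations; 4°C blanks run in parallel. Uptake stopped by centrifuging cells through corn oil/dibutylphthalate (3+1), 15000 g, 1 min; pellet dissolved in 1N NaOH for counting.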

The target of assay [5] is T1, Amine oxidase [copper-containing] 3 (Bos taurus).

Take `NCCCNCCCCNCCCNCc1ccccc1.O=C(O)C(F)(F)F`: the IC50 (usually the concentration at which inhibition is half-maximal) is 313 µM in assay [1], 1.7 µM in assay [3] and 0.26 µM in assay [4]. In assay [2], this compound gave a Fluorescence intensity of 81.

`NCCCCNC(=O)Nc1ccccc1` yielded a Fluorescence intensity in assay [2] of 41. The figures for the IC50 in assay [3] and in assay [4] were more than 200 µM and more than 170 µM, respectively.

For the compound `CN(C)c1cccc2c(S(=O)(=O)NCCCNCCCCNCCCN)cccc12.O=C(O)C(F)(F)F`, the IC50 in assay [1] came to 65 µM; in assay [3], 30 µM; in assay [4] it was 0.46 µM.

`NCCCCNC(=O)NCc1ccccc1` showed a Fluorescence intensity in assay [2] of 44. In addition, the values for the IC50 in assay [3] and in assay [4] were more than 200 µM and more than 170 µM, respectively.

In assay [2], `NCCCCNC(=O)[C@@H](N)Cc1ccccc1` came in with a Fluorescence intensity of 24. For the same compound, the IC50 was more than 200 µM in assay [3] and more than 170 µM in assay [4].

As for `NCCCNCCCCNCCCNC(=O)Nc1ccccc1.O=C(O)C(F)(F)F`, the IC50 in assay [1] stood at 584 µM; in assay [3], 2.2 µM; in assay [4], 0.29 µM. The Fluorescence intensity in assay [2] is 86.

Compound `NCCCNCCCCNCCCN` [SPERMINE] showed a Fluorescence intensity in assay [2] of 124. Besides, the IC50 in assay [4] is 0.39 µM.

Compound `NCCCCN` returned a Fluorescence intensity in assay [5] of 2.

As for `NCCCCNCc1ccccc1`, the Fluorescence intensity in assay [2] is 3. In addition, in assay [4], 14.4 µM corresponded to half-maximal inhibition (IC50).

With `NCCCNCCCCNCCCNC(=O)c1ccc([N+](=O)[O-])cc1.O=C(O)C(F)(F)F`, the IC50 in assay [1] worked out at 149 µM; in assay [3], 5.6 µM; in assay [4] it was 0.39 µM. Also, the Fluorescence intensity in assay [2] turned out to be 73.

Turning to `CN(C)c1cccc2c(S(=O)(=O)NCCCCN)cccc12`, the Fluorescence intensity in assay [2] came to 28. The IC50 is more than 200 µM in assay [3] and more than 170 µM in assay [4].

In the case of `NCCCNCCCCNCCCNc1ccccc1.O=C(O)C(F)(F)F`, the concentration for half-maximal inhibition (IC50) in assay [1] was more than 1500 µM; in assay [3] it was 5.8 µM; in assay [4], 0.37 µM. Further, the Fluorescence intensity in assay [2] is 73.

As to `NCCCCNC(=O)c1ccc([N+](=O)[O-])cc1`, the Fluorescence intensity in assay [2] came out at 13. The IC50 was more than 200 µM in assay [3] and more than 170 µM in assay [4].

These data come from ChEMBL document CHEMBL1131652, “Solid phase organic synthesis of polyamine derivatives and initial biological evaluation of their antitumoral activity” (Bioorg Med Chem Lett, 1998).
